Laboratory results reported in ChEMBL document CHEMBL1147710, “Synthesis of (2E)-3-{2-[(substituted benzyl)oxy]phenyl}acrylaldehydes as novel anti-inflammatory agents” (Bioorg Med Chem Lett, 2006).

What was measured:
Neutrophil [1] = assay: Formation of fMLP-induced superoxide in Sprague-Dawley rat neutrophil at 30 uM per 10^6 cells after 30 min; assay type: functional
Outline: (§1)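 Rat (Sprague Dawley) neutrophils were stimulated with fMLP (0.3 µM) plus cytochalasin B (5 µg/mL). Superoxide formed was reported as nmol/10⁶ cells/30 min and percent inhibition versus control. IC50 was derived from the […] concentration series. N = 3.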

Neutrophil [2] = assay: Inhibition of fMLP-induced superoxide formation in Sprague-Dawley rat neutrophil at 30 uM; assay type: functional; outline: as §1
Neutrophil [3] = assay: Formation of fMLP-induced superoxide in Sprague-Dawley rat neutrophil at 3 uM per 10^6 cells after 30 min; assay type: functional; outline: as §1
Neutrophil [4] = assay: Inhibition of fMLP-induced superoxide formation in Sprague-Dawley rat neutrophil at 3 uM; assay type: functional; outline: as §1
Neutrophil [5] = assay: Inhibition of PMA-induced superoxide formation in Sprague-Dawley rat neutrophil at 30 uM; assay type: functional
Outline: (§2)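 Superoxide generation by rat (Sprague Dawley) neutrophils stimulated with PMA at 3 nM. Test range 1–30 µM. Readout is superoxide formed in nmol/10⁶ cells/30 min, with percent inhibition versus control. N = 3.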

Neutrophil [6] = assay: Inhibition of PMA-induced superoxide formation in Sprague-Dawley rat neutrophil at 10 uM; assay type: functional; outline: as §2
Neutrophil [7] = assay: Inhibition of fMLP-induced superoxide formation in Sprague-Dawley rat neutrophil; assay type: functional, cell-based; outline: as §1
Neutrophil [8] = assay: Formation of fMLP-induced superoxide in Sprague-Dawley rat neutrophil at 10 uM per 10^6 cells after 30 min; assay type: functional; outline: as §1
Neutrophil [9] = assay: Formation of PMA-induced superoxide in Sprague-Dawley rat neutrophil at 10 uM per 10^6 cells after 30 min; assay type: functional; outline: as §2
Neutrophil [10] = assay: Formation of PMA-induced superoxide in Sprague-Dawley rat neutrophil at 30 uM per 10^6 cells after 30 min; assay type: functional; outline: as §2
Neutrophil [11] = assay: Inhibition of fMLP-induced superoxide formation in Sprague-Dawley rat neutrophil at 10 uM; assay type: functional; outline: as §1
Neutrophil [12] = assay: Inhibition of fMLP-induced superoxide formation in Sprague-Dawley rat neutrophil at 1 uM; assay type: functional; outline: as §1
Neutrophil [13] = assay: Formation of fMLP-induced superoxide in Sprague-Dawley rat neutrophil at 1 uM per 10^6 cells after 30 min; assay type: functional; outline: as §1

Structure (SMILES)	Activity (Neutrophil [1])	inhibition at 30 µM (Neutrophil [2])	Activity (Neutrophil [3])	inhibition at 3 µM (Neutrophil [4])	inhibition at 30 µM (Neutrophil [5])	inhibition at 10 µM (Neutrophil [6])	IC50 (Neutrophil [7])	Activity (Neutrophil [8])	Activity (Neutrophil [9])	Activity (Neutrophil [10])	inhibition at 10 µM (Neutrophil [11])	inhibition at 1 µM (Neutrophil [12])	Activity (Neutrophil [13])
O=C/C=C/c1ccccc1OCc1ccccc1	0.48 nmol	83.2%	1.96 nmol	31.8%	-23.6%	-13.5%	6.4 µM	1.05 nmol	8.61 nmol	9.39 nmol	63.7%		
O=C/C=C/c1ccccc1OCc1cccc(Cl)c1	0.34 nmol	88%	2 nmol	31.2%	-18.7%	-30.1%	5.9 µM	0.99 nmol	9.85 nmol	9.06 nmol	65.7%		
COc1ccc(OCc2ccccc2Cl)c(/C=C/C=N/O)c1	0.78 nmol	77.7%	2.45 nmol	29.5%	-44.4%	1.5%	9.5 µM	2.09 nmol	5.27 nmol	7.62 nmol	40.4%		
Cc1ccc(COc2ccccc2/C=C/C=O)cc1	0.78 nmol	73.2%	2.24 nmol	21.9%	-25.8%	-13.2%	11 µM	1.57 nmol	8.53 nmol	9.51 nmol	45.1%		
COc1ccc(OCc2ccccc2)c(/C=C/C=N/O)c1	0.48 nmol	86%	2.03 nmol	41.9%	-29.4%	7.6%	4.3 µM	1.05 nmol	4.97 nmol	6.9 nmol	70%		
O=C/C=C/c1ccccc1OCc1cccc(F)c1	0.46 nmol	83.9%	1.7 nmol	40.3%	-23.7%	-6.2%	4.5 µM	0.76 nmol	8.07 nmol	9.38 nmol	73%		
O=C/C=C/c1ccccc1OCc1ccc(Cl)cc1	0.37 nmol	86.9%	2.23 nmol	22.4%	-22%	-23.9%	7.4 µM	1.05 nmol	9.41 nmol	9.26 nmol	63.1%		
COc1ccc(OCc2ccccc2)c(/C=C/C=O)c1			1.37 nmol	52.2%	-20.9%	-24%	2.6 µM	0.53 nmol	9.42 nmol	9.19 nmol	81.2%	26.7%	2.09 nmol
COc1ccc(OCc2cccc(Cl)c2)c(/C=C/C=O)c1			1.82 nmol	36.8%	-31.2%	-35.7%	4.2 µM	0.67 nmol	10.3 nmol	9.96 nmol	77.7%	11.4%	2.54 nmol
O=C/C=C/c1ccccc1OCc1ccc(Cl)cc1Cl	1.76 nmol	39.9%			-29.8%	-22.7%		2.16 nmol	9.29 nmol	9.84 nmol	24.4%		
O=C/C=C/c1ccccc1OCc1cccc(Cl)c1Cl	1.75 nmol	39.9%			17.3%	11.2%		2.39 nmol	6.72 nmol	6.29 nmol	17.4%		
